The nature of the series: Toxicity liver stage against HepG2, at 10uM. Type of series: cell-based. Details: test concentration 10 uM, cell line HepG2-A16-CD81EGFP. Conditions: human, HepG2-A16-CD81EGFP cells; read-out: INHIBITION
In outline:
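Uninfected HepG2-A16-CD81EGFP cells, 3 × 10^3 per well, 1536-well, plated on prespotted compound at 10 μM final, parasite-free screening media added to match infected plates; puromycin 10 μM positive, DMSO 0.5% negative; run in parallel with 48 h PbLuc assay at 37 °C, 5% CO2; viability by CellTiter-Glo luminescence, normalized to controls.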
Turning to `Cc1nn(C(=O)c2cccnc2)c(C)c1C`, the cytotoxicity at 10 µM was -8.62%.

Turning to `CNC(=O)NC(=O)C(NCc1cccs1)c1ccccc1` (stereo not given), the cytotoxicity at 10 µM amounted to 6.75%. The value for `Cc1cc(=O)[nH]c(-n2nc(-c3ccccc3)cc2N)n1` was 5.71%; that for `c1ccc2c(Cc3nnc([C@H]4CCNC4)o3)c[nH]c2c1` was -0.762%; that for `CCN1Cc2cc3c(cc2NCCC1=O)OCO3` was -7.44%. The same measure for `Cc1ncc(CNC(C)(C)CO)c2cc(C(=O)c3ccc(Br)cc3)oc12`: 12.7%; for `O=C(c1ccc[nH]1)N1C[C@H](OCc2ccccn2)[C@H]2COC[C@H]21`: 0.238%. The value for `CC(C)Nc1nc(N2CCCC2)nc2c1CN(c1ncc(F)cn1)CC2` was 13.5%. As to `CC(C)NC(=O)[C@@H](NC(=O)N1CCN(c2ccc(Cl)cc2)CC1)C(C)C`, the cytotoxicity at 10 µM is 34.9%.

As for `CCCN1CCN(C(=O)Cn2nc(C(F)(F)F)c(Br)c2C2CC2)CC1`, the cytotoxicity at 10 µM was 2.2%.

In the case of `CCn1ncc(-c2cc(C(F)F)nc3sc(C(N)=O)c(N)c23)c1C`, the cytotoxicity at 10 µM is 10.3%.

On to `CSc1ccc(-c2noc(CN(CC(C)C)CC(C)C)n2)cc1`, for which the cytotoxicity at 10 µM was -3.7%.

`CC(=O)N1C[C@@H](c2ccsc2)[C@@H]2CN(Cc3ccccc3C)CC[C@@H]21`: the cytotoxicity at 10 µM is -5%. Take `N#Cc1ccccc1OCCN1CCN(C(=O)C2CCCC2)CC1`: the cytotoxicity at 10 µM is -52.1%. The value for `N#Cc1cc(F)ccc1NCC1CCN(S(=O)(=O)C(F)F)CC1` was 18.4%; that for `CC(CNC1CCN(c2ccccn2)CC1)Oc1ccc(F)cc1` (stereo not given) was 7.43%; that for `CCNC(=O)C(C)NC(=O)Nc1ccccc1SC(F)(F)F` (stereo not given) was -9.5%. The value for `N#Cc1c(F)cccc1Nc1cnn(CC(N)=O)c1` was 6.25%; that for `CCc1ccc(C2CCCN2C(=O)Cc2ccc(NC(C)=O)cc2)o1` (stereo not given) was -0.557%. The value for `Cc1cccn2c(=O)cc(CN3CCCC3Cn3cccn3)nc12` (stereo not given) was -4.55%. On to `COCc1nc2cc(NCc3sc(C)nc3C)ccc2o1`, for which the cytotoxicity at 10 µM worked out at 29.1%.

In the case of `CNS(=O)(=O)c1cccc(C(C)NCc2ccc(F)cc2F)c1` (stereo not given), the cytotoxicity at 10 µM was found to be 12.8%. The value for `Cc1ccc(C(=O)CN2C(=O)c3ccccc3CS2(=O)=O)c(C)c1` was 17.6%; that for `COc1ncccc1C(=O)NC1(c2cccc(F)c2)CCOCC1` was 10.9%.

For the compound `CC(Nc1cnn(C)c(=O)c1Cl)c1ccc(F)cc1` (stereo not given), the cytotoxicity at 10 µM stood at 20.7%. The same measure for `CNC(=O)CN1CCC(OCc2ccc(Cl)c(Cl)c2)CC1`: -14.4%. The same measure for `CCCc1noc(CN2CCOCC2C)n1` (stereo not given): 6.3%; for `O=C(CN(CC(O)c1ccc(F)cc1)C1CC1)NCc1cccs1` (stereo not given): 0.0428%. The value for `CCNC(=O)N(C)C1CCCc2nc(C)sc21` (stereo not given) was 12.2%; that for `CCC(CCO)NS(=O)(=O)c1ccc(Br)cn1` (stereo not given) was 6.62%.

On to `O=C(Cc1ccccc1F)NCC1CCN(CCN2CCOCC2)C1` (stereo not given), for which the cytotoxicity at 10 µM was -47%. As to `Cc1csc([C@H]2C[C@@H]3CCN(Cc4cc(C)on4)C[C@H]3O2)n1`, the cytotoxicity at 10 µM was -99.4%. For `CC(=O)N1CCc2nc(-c3ccc(F)cc3)nc(NC(C)C)c2CC1`, the cytotoxicity at 10 µM is -114%.

`COc1ccc2cc(C3CN(C(=O)CN4CCCC4)CCO3)ccc2c1` (stereo not given): the cytotoxicity at 10 µM was -6.88%. The same measure for `CC(C)c1cc(N2CC[C@H](F)C2)n2nccc2n1`: -2.56%; for `Cc1ncsc1C(=O)N1CC[C@@]2(O)CCN(C(=O)N3CCCC3)C[C@H]2C1`: -14.2%. The value for `CN(CCCc1cnn(C)c1)Cc1cc2n(n1)CCCN(C)C2` was -0.857%; that for `Cc1cc2ccccc2n1CCC(=O)N1CCCC2(CC1)CNC(=O)O2` (stereo not given) was 3.5%. Consider `O=C1CC2(CCN(c3nccc(-c4cc(C(=O)O)ccn4)n3)CC2)CN1`, for which the cytotoxicity at 10 µM was 2.16%. The same measure for `C[C@@H]1CCC[C@H](C)N1CC(=O)N1CCc2[nH]c(-c3ccccc3)nc2C1`: 4.02%. The value for `CCCn1cc(NC(=O)c2cccc(CN3CC[C@H](O)C3)c2)nn1` was -12.2%; that for `Cc1c(CN2CCc3[nH]cnc3C2C2CC2)[nH]c2ccc(F)cc12` (stereo not given) was 10.8%; that for `CSc1nnc(CC2CCN(C(=O)Cc3ccncc3)CC2)n1C` was -46.7%. The same measure for `CC(C)N1CC2(CCCN(c3ccnc4ccccc34)C2)CCC1=O` (stereo not given): 8.62%; for `O=C1CN(Cc2cn(C3CCN(C4CSCCSC4)CC3)nn2)CCN1`: -48.8%; for `Cc1ccc(-c2nn(-c3cccc(F)c3)cc2CN(C)CCO)o1`: 11.6%. In the case of `Cc1nc(N2CCCOC(Cn3cccn3)C2)c2sccc2n1` (stereo not given), the cytotoxicity at 10 µM amounted to 35.5%. The same measure for `CC(=O)NCCC1CCN(c2nc(C(C)(C)C)nc3c2cnn3C)CC1`: -0.891%. The same measure for `Cc1ccccc1S(=O)(=O)N1CCc2c(ncnc2N(C)C)C1`: -16.6%; for `CCn1cc(CN2CCCC3(CCC(=O)N(CCC(C)C)C3)C2)cn1` (stereo not given): -4.73%; for `CN(C(=O)c1cccc(NCc2cccs2)c1)C(C1CC1)C1CC1`: 8.41%. The same measure for `CC(Nc1ncnc2c1CCNC2)c1ccc(C(C)(C)C)cc1` (stereo not given): 28%; for `Cc1ccc(-c2cn[nH]c2C2CCCN(c3ccnc(C)n3)C2)cc1` (stereo not given): -1.78%. For the compound `C[C@@H]1CN(C(=O)CCCN2CCOCC2)CC[C@@]1(O)C1CCC1`, the cytotoxicity at 10 µM was -2.95%. The same measure for `c1ccc(Oc2cccc(OC34CCCN(CC3)C4)c2)cc1` (stereo not given): 0.681%; for `Cc1cnc(NCC(C)(C)N2CCOCC2)nc1`: 5.68%; for `c1cnn(CC2CN(Cc3csc(C4CCCCC4)n3)CCO2)c1` (stereo not given): -6.37%. In the case of `CC(C)c1ncc2c(n1)CN(Cc1nc(-c3cccs3)no1)CC2`, the cytotoxicity at 10 µM is -7.91%. As for `Cc1csc(NC(=O)CN2CCC(c3ccnn3CCO)CC2)n1`, the cytotoxicity at 10 µM worked out at 5.03%.

Consider `CC(C)NC(=O)[C@@H]1CC[C@@H]2[C@@H](CCN2Cc2cn(C)c3ccccc23)O1`, for which the cytotoxicity at 10 µM amounted to 9.49%. With `COc1cccc(CN2CCC3(CC2)CCN(c2ncc(C)cn2)C3)c1`, the cytotoxicity at 10 µM is -3.55%.

For `O=C(c1ccc(F)cc1)N1CC[C@H]2[C@H]1CCN2CC1CCOCC1`, the cytotoxicity at 10 µM is -76.4%. Take `CC(C)OCc1ncn2c1CN(CC1CC1)CCC2`: the cytotoxicity at 10 µM was -68.9%. The value for `Cc1noc(C)c1CN1CCC2(CC1)NC(=O)CC2c1ccccc1` (stereo not given) was -109%; that for `Cc1cccc(CN2CCC3(CCCN(Cc4cnn(C)c4)C3)C2)n1` (stereo not given) was -113%. In the case of `Cc1ccsc1CN1CCn2c(COc3cccnc3)cnc2C1C` (stereo not given), the cytotoxicity at 10 µM was -99.4%. The value for `Cn1cc(CN2CCCC23CCN(C(=O)c2cccn2C)CC3)cn1` was 2.88%. On to `Cc1ccc(CN2C[C@@H]3C[C@H](C(=O)Nc4cccnc4)[C@H](C2)O3)cc1`, for which the cytotoxicity at 10 µM was -83.8%.

Regarding `CC1(C)CC(n2cc3nc(N4CCCC4)[nH]cc-3c2=O)CC(C)(C)N1`, the cytotoxicity at 10 µM amounted to 9.46%. In the case of `CC1(C)[C@@H]2CC=C(CN3CCCn4nc(C(=O)O)cc4C3)[C@H]1C2`, the cytotoxicity at 10 µM was -40.8%.

For the origin of these results see ChEMBL document CHEMBL4513216, “Probing the Open Global Health Chemical Diversity Library for Multistage-Active Starting Points for Next-Generation Antimalarials” (ACS Infect Dis, 2020).
